According to article PMC12257300 (RSC Advances, 2025):
*: point of attachment. Fmoc = O=C(OCC1c2ccccc2-c2ccccc21)*

How the values were obtained:
[1] = soft Fmoc-WWRR-NH2 based hydrogels; cited from earlier work
[2] = Rheology, shear recovery experiment; format: physicochemical; conditions: 2 w/v% P4 biogel, shear strain 50%, 1 Hz, 25 °C
Outline: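 Hydrogel (350 μL) loaded on a 25 mm plate and rested 5 min. G′ and G′′ were recorded for 60 s at 1 Hz and 1% strain, then strain was raised to 50% for 30 s. The cycle was repeated 4 times under a 1 N normal force at 25 °C, in threefold.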

[3] = Gelation by inverted tube test / minimum gelation concentration; format: physicochemical; conditions: 1 w/v% of sequence + 1 w/v% H-FQFQFK-NH2 in PBS
Outline: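 Gels formed by adding PBS to the peptide acetate salt in a tube, then repeated vortexing (1 min) and sonication (5 min), and resting overnight at room temperature before assessment.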

Row | Substance | Gelation behavior of co-formulation with parent peptide (inverted tube test) [3] | further results
1 | Fmoc-WWRR-NH2 | – | Storage modulus G′ of reported hydrogel [1]: ~100 Pa
2 | H-RWRWQFQFK-NH2 [P4, H-RWRWQFQFK-NH2] | – | tan δ at increased shear strain [2]: 0.6
3 | H-RRWWQFQFK-NH2 [P5, H-RRWWQFQFK-NH2] | self-supporting hydrogels | –
4 | H-WRWRFQFQFK-NH2 [P2, H-WRWRFQFQFK-NH2] | self-supporting hydrogels | –
